# T cruzi growth-1 – T. cruzi proliferation inhibition | T. cruzi beta-gal in NIH3T3, GalScreen luminescence, 90 h | inhibition, % at 8.34 µM | 77,000 compounds, 5.9% hits | AID 624255;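 active = mean inhibition above about 93%, with at least 55% of replicates each passing it, limit read from the data, passing the limit was not always enough; inconclusive = only one of those two conditions holds; inactive = neither condition holds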
# KDM4C inh – KDM4C (human) demethylase inhibition. Q9H3R0. GST-KDM4C 2-372, H3K9me3 peptide, LANCE TR-FRET. inhibition, % at 12.5 µM. 96,000 compounds, 0.15% hits. AID 720574;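 active = mean replicate inhibition above about 25%, with at least 55% of replicates also reaching it, limit read from the data, passing the limit was not always enough; inconclusive = only one of those two conditions met; inactive = neither condition met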
#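 Test system – GST-tagged GASC-1 (JMJD2C) catalytic fragment, aa 2-372 · Medium – HEPES buffer, pH 7.5, plus ascorbate · Reagent – H3K9me3 peptide with Fe(II)/2OG · Compound – one test concentration per compound · Timing – 30 min reaction, 60 min detection, RT · Technique – TR-FRET with Eu antibody and ULight streptavidin, EDTA stop · Read-out basis – inhibition from TR-FRET ratio decrease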
# IDH1 mut inh – inhibitors of human IDH1 R132H; AID 624101; IDH1 R132H reductase, diaphorase/resazurin fluorescence, 60 min; 70,000 compounds, 0.18% hits; inhibition, % at 10 µM; O75874; in the data active = inhibition above about 34%; inconclusive = no clear call, values can overlap the other calls; inactive = below about 11%;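 note: 0% = DMSO and 100% = no enzyme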
# Target sequence (O75874 whole entry R132H): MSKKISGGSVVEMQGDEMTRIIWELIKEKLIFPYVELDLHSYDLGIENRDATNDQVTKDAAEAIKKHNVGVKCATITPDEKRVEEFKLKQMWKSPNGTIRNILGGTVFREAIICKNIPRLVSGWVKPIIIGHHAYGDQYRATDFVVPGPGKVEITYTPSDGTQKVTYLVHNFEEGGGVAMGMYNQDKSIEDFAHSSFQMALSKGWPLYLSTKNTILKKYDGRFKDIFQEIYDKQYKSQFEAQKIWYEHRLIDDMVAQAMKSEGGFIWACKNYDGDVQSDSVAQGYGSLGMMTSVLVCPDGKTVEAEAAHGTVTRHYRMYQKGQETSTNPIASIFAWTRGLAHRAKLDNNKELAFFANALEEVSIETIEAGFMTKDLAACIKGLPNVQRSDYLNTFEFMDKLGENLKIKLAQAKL
# T cruzi growth-2 – inhibitors of T. cruzi proliferation; shares compounds with T cruzi growth-1; T. cruzi beta-gal in NIH3T3, GalScreen luminescence, 90 h; inhibition, % at 8.35 µM; 5,600 compounds, 72% hits; AID 651739;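 active = mean replicate inhibition above about 95% and at least 55% of replicates individually reaching it, limit read from the data; inconclusive = only one of the two criteria is met; inactive = neither criterion is met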
# T cruzi growth-3 – Trypanosoma cruzi proliferation inhibition; inhibition, % at 2.09 µM; AID 651740; T. cruzi beta-gal in NIH3T3, GalScreen luminescence, 90 h; shares compounds with T cruzi growth-1; 5,600 compounds, 21% hits;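 active = mean inhibition above about 95%, with at least 55% of replicates also reaching it, limit read from the data; inconclusive = meets just one of the two conditions; inactive = meets neither condition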;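 note: plate controls were neutral control median for no effect and positive control median for full effect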
# NIH3T3 tox – cytotoxicity in mouse NIH/3T3 fibroblasts; shares compounds with T cruzi growth-1; cytotoxicity (signal decrease), % at 8.35 µM; 5,600 compounds, 14% hits; AID 651742; NIH/3T3 viability, CellTiter-Glo ATP luminescence, 90 h;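 active = mean signal decrease across replicates above about 35% based on untreated-well scatter, with enough replicates individually passing, limit read from the data; inconclusive = no rule stated though some were filed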;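 note: 0% = median of neutral control wells and 100% = median of positive control wells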
# NIH3T3 tox 2 – NIH/3T3 (mouse) viability loss | 5,600 compounds, 56% hits | inhibition, % at 24.9 µM | NIH/3T3 viability, CellTiter-Glo ATP luminescence, 90 h | shares compounds with T cruzi growth-1 | AID 651744;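 active = mean loss of cell viability signal at or above a set limit, and enough replicates individually reaching it; inconclusive = meets only the mean limit or only the replicate share; inactive = meets neither condition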;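 note: 0% = median of neutral control wells and 100% = median of positive control wells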
# * = called active by the depositor; ? = inconclusive; . = no result given. This is one part of a sample in which hits are shown more often than they occur.
SMILES,T cruzi growth-1,KDM4C inh,IDH1 mut inh,T cruzi growth-2,T cruzi growth-3,NIH3T3 tox,NIH3T3 tox 2
Cc1noc(C)c1NC(=O)N(C)C[C@H]1OCCCC[C@H](C)Oc2ccc(NC(=O)Nc3ccc(F)cc3)cc2C(=O)N([C@H](C)CO)C[C@@H]1C,-26,0,.,.,.,.,.
C/C=C/c1ccc([C@@H]2[C@H](C#N)N(c3nc(CC)cs3)[C@H]2CO)cc1,104*,-3,.,105*,83,21,27*
O=C(C[C@@H]1C[C@@H]2c3cc(NC(=O)CC4CC4)ccc3O[C@@H]2[C@@H](CO)O1)NCc1cccnc1,100*,-4,-1,113*,-27,-7,-11
C[C@@H]1CN([C@H](C)CO)C(=O)c2cc(NC(=O)Nc3ccc(F)cc3)ccc2O[C@@H](C)CCCCO[C@H]1CN(C)C,40,11,2,.,.,.,.
Cc1cccc(S(=O)(=O)N(C)C[C@H]2OCc3ccccc3-c3c(n(C)c4ccccc34)C(=O)N([C@H](C)CO)C[C@H]2C)c1,91,-1,-2,.,.,.,.
N#C[C@@H]1[C@H](c2ccc(-c3cncnc3)cc2)[C@H](CO)N1C(=O)C1CCC1,101*,0,.,28,-66,-13,-18
OC[C@H]1[C@@H](c2ccc(C#CC3(O)CCCC3)cc2)[C@@H]2CN(Cc3cccnc3)CCCCN12,114*,-1,.,73,3,4,?
CCCN(C)C[C@@H]1Oc2cc(C#Cc3ccncc3)ccc2S(=O)(=O)N([C@@H](C)CO)C[C@@H]1C,.,0,-2,.,.,.,.
Cc1cccc(S(=O)(=O)N[C@@H]2CC[C@H](CCn3cc(-c4ccccn4)nn3)O[C@@H]2CO)c1,25,1,0,.,.,.,.
CC(=O)Nc1ccc2c(c1)C(=O)N(C)[C@@H]1CC[C@H](CC(=O)NCc3ccccc3Cl)O[C@H]1CO2,-30,5,.,.,.,.,.
CN(C)CCCNC(=O)C[C@H]1C=C[C@@H](NS(=O)(=O)c2ccc(F)cc2)[C@@H](CO)O1,41,0,0,.,.,.,.
COc1cccc(S(=O)(=O)N2CCCCN3[C@H](CO)[C@H](c4ccc(-c5cncnc5)cc4)[C@@H]3C2)c1,36,3,.,.,.,.,.
CS(=O)(=O)N1CCCCN2[C@H](C1)[C@@H](c1ccc(C#Cc3ccccn3)cc1)[C@@H]2CO,104*,-1,.,112*,45,6,1
Cc1ccc(-c2ccc3c(c2)O[C@@H](CN(C)Cc2ccc(F)cc2)[C@H](C)CN([C@@H](C)CO)S3(=O)=O)cc1,?,-2,1,96*,103*,63*,105*
COCC#Cc1ccc2c(c1)O[C@@H](CN(C)S(=O)(=O)c1cccc(F)c1)[C@H](C)CN([C@H](C)CO)S2(=O)=O,29,-2,-1,.,.,.,.
COCC(=O)N1[C@@H]2CN(C(=O)c3ccccc3F)c3ccccc3[C@@H]2[C@@H]1CO,17,-2,.,.,.,.,.
C[C@@H]1CN([C@H](C)CO)S(=O)(=O)c2ccc(Br)cc2O[C@@H]1CN(C)CC1CCOCC1,14,1,-3,.,.,.,.
Cc1ccc(CN(C)C[C@H]2OCc3cnnn3CCCC(=O)N([C@@H](C)CO)C[C@H]2C)cc1,-10,0,-1,.,.,.,.
COc1ccccc1-c1ccc2c(c1)O[C@H](CN(C)S(=O)(=O)c1ccccc1)[C@H](C)CN([C@H](C)CO)S2(=O)=O,95*,.,.,105*,42,25,37*
Cc1ccc(S(=O)(=O)N(C)C[C@H]2Oc3ccc(N(C)C)cc3C(=O)N([C@@H](C)CO)C[C@H]2C)cc1,.,3,0,.,.,.,.
CC(C)CC#Cc1ccc2c(c1)O[C@H](CN(C)Cc1ccncc1)[C@@H](C)CN([C@@H](C)CO)S2(=O)=O,130*,4,7,94,111*,?,106*
CN(C)Cc1cn(CC[C@@H]2CC[C@@H](NS(=O)(=O)c3ccccc3)[C@@H](CO)O2)nn1,.,1,0,.,.,.,.
C[C@@H]1CN([C@@H](C)CO)C(=O)c2cc(C#CCc3ccccc3)cnc2O[C@@H]1CN(C)Cc1cccnc1,101*,3,0,79,-10,-10,-9
COc1ccc(NC(=O)N(C)C[C@H]2OCCCC[C@@H](C)Oc3ccc(NC(=O)Nc4ccc(F)cc4)cc3C(=O)N([C@H](C)CO)C[C@H]2C)cc1,100*,-1,.,112*,40,-2,-5
COc1ccccc1C(=O)Nc1ccc2c(c1)C(=O)N(C)C[C@H](OC)[C@@H](C)CN[C@H](C)CO2,-46,0,0,.,.,.,.
SMILES,T cruzi growth-1,KDM4C inh,IDH1 mut inh,T cruzi growth-2,T cruzi growth-3,NIH3T3 tox,NIH3T3 tox 2
CCCC#Cc1ccc([C@H]2[C@H](CO)N3CCCCN(Cc4cncnc4)C[C@@H]23)cc1,55,0,.,.,.,.,.
C[C@@H]1CN([C@H](C)CO)C(=O)c2cccc(NC(=O)c3nc4ccccc4s3)c2O[C@@H]1CN(C)Cc1ccc(C(=O)Nc2ccccc2N)cc1,90,-1,0,.,.,.,.
COc1ccc(CN(C)C[C@@H]2OCCCC[C@H](C)Oc3ccc(NS(=O)(=O)c4ccc(Cl)cc4)cc3C(=O)N([C@H](C)CO)C[C@H]2C)cc1,?,0,0,97*,110*,31,103*
C[C@H](CO)N1C[C@H](C)[C@@H](CN(C)Cc2ccc(-c3ccccc3)cc2)Oc2ccc(NC(=O)C3CC3)cc2C1=O,22,-1,0,.,.,.,.
C[C@H]1CN([C@@H](C)CO)S(=O)(=O)c2ccc(Br)cc2O[C@@H]1CN(C)S(=O)(=O)c1ccccc1,.,-2,.,.,.,.,.
O=C(C1CCC1)N1CCCCN2[C@H](CO)[C@H](c3ccc(C#CC4(O)CCCC4)cc3)[C@H]2C1,101*,1,.,?,71,5,5
COc1ccc(CN(C)C[C@@H]2OCCCC[C@@H](C)Oc3ccc(NS(=O)(=O)c4ccc(C)cc4)cc3C(=O)N([C@H](C)CO)C[C@@H]2C)cc1,.,0,.,.,.,.,.
COc1ccc(S(=O)(=O)Nc2ccc3c(c2)C(=O)N([C@@H](C)CO)C[C@H](C)[C@H](CN(C)C(=O)C2CCCCC2)OCCCC[C@H](C)O3)cc1,73,15,.,.,.,.,.

# Bioassay records from PubChem BioAssay.
